Test results published in ChEMBL document CHEMBL3085744, “Hepatoprotective prenylaromadendrane-type diterpenes from the gum resin of Boswellia carterii” (J Nat Prod, 2013).
Activity calls are given as the source filed them. The rule behind the calls is not given here.

What was measured:
A2780 = experiment: Cytotoxicity against human A2780 cells by MTT assay; assay type: cell-based
A549 = experiment: Cytotoxicity against human A549 cells by MTT assay; assay type: cell-based
Neuron = experiment: Neuroprotective activity against MPP+-induced neuronal cell injury in neurons (unknown origin); assay type: functional, cell-based
[1] = Cytotoxicity against human BGC823 cells by MTT assay; assay type: cell-based; settings: BGC-823
L02 [2] = experiment: Hepatoprotective activity against D-galactosamine-induced cell toxicity in human HL-7702 cells assessed as cell survival incubated for 1 hr prior to D-galactosamine-challenge measured after 24 hrs by MTT assay relative to normal cells; assay type: functional; set-up: concentration or dose not given beside the values
Summary of the method: (§1)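 HL-7702 cells (2 × 10^4 per well) precultured 24 h at 37 °C, 5% CO2 in RPMI 1640 with 10% fetal calf serum, penicillin and streptomycin. Test compound (10 μM) added in fresh medium for 1 h, then 25 mM D-galactosamine for 24 h. MTT 0.5 mg/mL 4 h, formazan in DMSO, OD 492 nm. Survival as % of normal; means ± SD, n = 3; bicyclol 10 μM as positive control.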

[3] = Cytotoxicity against human Bel7402 cells by MTT assay; assay type: cell-based; settings: Bel-7402
[4] = Cytotoxicity against human HCT8 cells by MTT assay; assay type: cell-based; settings: HCT-8
[5] = Hepatoprotective activity in human HL-7702 cells assessed as inhibition of D-galactosamine-induced cell toxicity incubated for 1 hr prior to D-galactosamine-challenge measured after 24 hrs by MTT assay relative to control; assay type: functional, L02
L02 [6] = experiment: Hepatoprotective activity against D-galactosamine-induced cell toxicity in human HL-7702 cells assessed as cell survival at 10 uM incubated for 1 hr prior to D-galactosamine-challenge measured after 24 hrs by MTT assay relative to normal cells; assay type: functional; settings: read-out: Survival; summary of the method: as §1

Row | Structure (SMILES) | IC50 (A2780) [µM] | IC50 (A549) [µM] | Activity (Neuron) | IC50 [1] [µM] | Survival (L02 [2]) [%] | IC50 [3] [µM] | IC50 [4] [µM] | inhibition (INH) [5] [%] | viability at 10 µM (L02 [6]) [%]
1 | C=C1CC[C@@H]2[C@H]([C@H]3[C@H](C)CC[C@@H]13)[C@@]2(C)C[C@H](O)/C=C(/C)CO | > 10 | > 10 | inactive | > 10 | 73 | > 10 | > 10 | 36.3 | –
2 | C=C1CC[C@@H]2[C@H]([C@@H]3[C@H]1CC[C@]3(C)O)[C@@]2(C)/C=C/C=C(\C)C=O | > 10 | > 10 | inactive | > 10 | 88 | > 10 | > 10 | 69.6 | –
3 | C=C1CC[C@@H]2[C@H]([C@@H]3[C@H]1CC[C@]3(C)O)[C@@]2(C)[C@@H]1C(=O)C(C)=C[C@H]1O | > 10 | > 10 | inactive | > 10 | – | > 10 | > 10 | – | –
4 | C=C1CC[C@@H]2[C@H]([C@@H]3[C@H]1CC[C@]3(C)O)[C@@]2(C)C/C=C/C(C)(C)O | > 10 | > 10 | inactive | > 10 | 70 | > 10 | > 10 | 27 | –
5 | C=C1CC[C@@H]2[C@H]([C@@H]3[C@H]1CC[C@]3(C)O)[C@@]2(C)/C=C/C=C(/C)CO | > 10 | > 10 | inactive | > 10 | 69 | > 10 | > 10 | 26.1 | –
6 | C=C1CC[C@@H]2[C@H]([C@@H]3[C@H]1CC[C@]3(C)O)[C@@]2(C)CC/C=C(/C)CO | > 10 | > 10 | inactive | > 10 | 73 | > 10 | > 10 | 33.6 | –
7 | COC(=O)c1cc(OC)c2c(c1-c1c(CO)cc(OC)c3c1OCO3)OCO2 [BICYCLOL] | – | – | – | – | – | – | – | 42.5 | 76
8 | C=C1CC[C@@H]2[C@H]([C@@H]3[C@H]1CC[C@]3(C)O)[C@@]2(C)C(/C=C/C(C)(C)O)OC (stereo not given in full) | > 10 | > 10 | inactive | > 10 | – | > 10 | > 10 | – | –
9 | C=C1CC[C@@H]2[C@H]([C@@H]3[C@H]1CC[C@]3(C)O)[C@@]2(C)C[C@@H]1C=C(C)C(=O)O1 | > 10 | > 10 | inactive | > 10 | 73 | > 10 | > 10 | 33.6 | –
10 | C=C1CC[C@@H]2[C@H]([C@@H]3[C@H]1CC[C@]3(C)O)[C@@]2(C)C[C@H]1C=C(C)C(=O)O1 | > 10 | > 10 | inactive | > 10 | 68 | > 10 | > 10 | 24.3 | –
